Measured values collected from several papers.
Each line is one published result; the experiments were not run side by side.
Effect on: cell growth or viability

Compound | cell line | test | setting | IC50 [µM]
Cc1cc(C)cc(COc2cc3c(cc2OCc2cc(C)cc(C)c2)[C@H]2C[C@](O)(Cc4cn(Cc5ccc(-c6ccccc6)cc5)nn4)C[C@H](C)N2CC3)c1 | GES1 | MTT | 48 h | 2.22
NCCCOc1cc(NC(=O)c2cc(OCCN)cc(C(=O)Nc3cc(OCCCN)c4ccccc4n3)n2)nc2ccccc12 | HT-1080 | ATP luminescence | 72 h | 6.8
CCN1C(=O)N(c2c(F)c(OC)cc(OC)c2F)Cc2cnc3[nH]c(CN4CCOCC4)cc3c21 | SNU-16 | ATP luminescence | 96 h | 0.00338
CCCON(Cc1ccc(C(=O)NO)cc1)C(=O)Nc1ccccc1 | SUP-B15 | ATP luminescence | 72 h | 6.78
O=[N+]([O-])c1ccc(NC(=S)NN=Cc2ccccn2)cc1 | BHK | SRB | 48 h | 54.8
CCN1CCN(c2ccc(Nc3cc(N(C)C(=O)Nc4c(Cl)c(OC)cc(OC)c4Cl)ncn3)cc2)CC1 | NCI-H716 | ATP luminescence | 96 h | 0.00576
NCCCOc1cc(NC(=O)c2cc(Cl)cc(C(=O)Nc3cc(OCCCN)c4ccccc4n3)n2)nc2ccccc12 | HT-1080 | ATP luminescence | 72 h | 0.6
CC(C)C[C@H](NC(=O)[C@H](Cc1ccccc1)NC(=O)c1cnccn1)B(O)O | HT-1080 | ATP luminescence |  | 0.013
Oc1ccccc1CN=CCNc1ccnc2cc(Cl)ccc12 | CHO | MTT |  | > 300
CCCCCCCCCCCC(=O)Oc1c(C)c(O)c(C(=O)/C=C/c2ccccc2)c(OC)c1C | SH-SY5Y | SRB | 72 h | > 50
O=C(Nc1cccc(CO)c1)c1c[nH]c2ccc(Cl)cc12 | T24 | MTT |  | 16
CN(C)CCCOc1cc(NC(=O)c2cc(Cl)cc(C(=O)Nc3cc(OCCCN(C)C)c4ccccc4n3)n2)nc2ccccc12 | HT-1080 | ATP luminescence | 72 h | 1.8
CCN(CC)CCNC(=O)c1c(C)[nH]c(/C=C2\C(=O)Nc3ccc(F)cc32)c1C | IEC-6 |  | 72 h | 3.06
NCCOc1cc(NC(=O)c2cc(OCc3c[nH]nn3)cc(C(=O)Nc3cc(OCCN)c4ccccc4n3)n2)nc2ccccc12 | HT-1080 | ATP luminescence | 72 h | 13.5
Cc1ccc2nc(Cl)c(C=C3C(=O)Nc4ccccc43)cc2c1 | CHO | MTT | 72 h | 80
CCCCCC/N=C1\c2cc(C(N)=O)nc3c(N)c(Cl)c(N)c(c23)N1C | HCC4017 |  |  | 2.87
C#CCOc1cc(C(=O)Nc2cc(OCCN)c3ccccc3n2)nc(C(=O)Nc2cc(OCCN)c3ccccc3n2)c1 | HT-1080 | ATP luminescence | 72 h | 4.7
